Results published in ChEMBL document CHEMBL1124439, “Computer-assisted design and synthesis of novel aldose reductase inhibitors” (J Med Chem, 1989).
Active and inactive are the calls of the source. The rule behind the calls is not given here.

Assays:
[1] = biological target: T1, Aldo-keto reductase family 1 member B1 (Rattus norvegicus, UniProt P07943); assay: Inhibition of aldose reductase (or polyol accumulation) in isolated rat sciatic nerve by compound at 10e-5 M concentration; type: tissue-based
Procedure, shortened: (§1)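 Isolated rat sciatic nerve incubated in vitro with compound, with polyol accumulation as read-out. Percent inhibition of polyol accumulation recorded at 1 × 10⁻⁵ M.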

[2] = biological target: Aldo-keto reductase family 1 member B1 (Bos taurus, UniProt P16116); assay: In vitro inhibition of bovine lens aldose reductase
[3] = biological target: T1, Aldo-keto reductase family 1 member B1; assay: Inhibition of aldose reductase (or polyol accumulation) in isolated rat sciatic nerve by compound at (10E-5) M concentration; type: tissue-based; procedure, shortened: as §1
Rattus norvegicus [4] = assay: Inhibition of galactitol accumulation in lens of rats, by 76 mg/kg of compound; NS=Not significant; type: functional, organism-based; set-up: dose 76 mg/kg; conditions: Lens of camera-type eye
Procedure, shortened: (§2)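 Rats were fed 20% galactose chow for 4 days with drug, at the dose given in mg/kg. Galactitol was measured in lens and sciatic nerve, and percent inhibition was calculated against galactosemic control rats.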

[5] = biological target: T1, Aldo-keto reductase family 1 member B1; assay: Inhibition of aldose reductase (or polyol accumulation) in isolated rat sciatic nerve by compound at 10E-5 M concentration; IA means Not Active; type: tissue-based; procedure, shortened: as §1
Rattus norvegicus [6] = assay: Inhibition of galactitol accumulation in sciatic nerve of rats, by 159 mg/kg of compound; NS means Not Significant.; type: functional, organism-based; set-up: dose 159 mg/kg; procedure, shortened: as §2
Rattus norvegicus [7] = assay: Inhibition of galactitol accumulation in lens of rats, by 159 mg/kg of compound; NS means Not Significant; type: functional, organism-based; set-up: dose 159 mg/kg; conditions: Lens of camera-type eye; procedure, shortened: as §2

Compound | IC50 [1] [nM] | IC50 [2] [nM] | IC50 [3] [nM] | inhibition (Rattus norvegicus [4]) | IC50 [5] | inhibition (Rattus norvegicus [6]) | inhibition (Rattus norvegicus [7])
COc1ccc2c(C(=S)N(C)CC(=O)O)cccc2c1C(F)(F)F [TOLRESTAT] | 540 | – | – | – | – | – | –
CC1=C(CC(=O)O)c2cccc3cccc(c23)C1=O | – | 240 | 2500 | inactive | – | – | –
CN(CC(=O)O)C(=S)c1cccc2ccccc12 | – | 730 | – | – | Not Active | inactive | inactive
